Measurements from ChEMBL document CHEMBL3525979, “Combined contributions of impaired hepatic CYP2C11 and intestinal breast cancer resistance protein activities and expression to increased oral glibenclamide exposure in rats with streptozotocin-induced diabetes mellitus” (Drug Metab Dispos, 2012).

What was measured:
[1] = Cmax in normal Sprague-Dawley rat at 10 mg/kg, po by HPLC method; assay type: ADME, organism-based; set-up: dose 10 mg/kg, route oral; conditions: in vivo
Procedure, shortened: (§1)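 Sprague-Dawley rats: diabetes induced by STZ 65 mg/kg i.p. in citrate buffer pH 4.5 (fasting glucose >11.1 mM at day 7). Insulin group received protamine zinc insulin 5 U/kg s.c. twice daily for 4 weeks. On day 35, overnight-fasted rats got GLB 10 mg/kg orally in 0.5% CMC-Na. Plasma GLB measured by HPLC with fluorescence detection (ex 308/em 360 nm). Non-compartmental analysis; n=6-7.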

[2] = Cmax in insulin treated Sprague-Dawley rat model of streptozotocin-induced diabetes mellitus at 10 mg/kg, po by HPLC method; assay type: ADME, organism-based; set-up: dose 10 mg/kg, route oral; conditions: in vivo; procedure, shortened: as §1
[3] = Tmax in normal Sprague-Dawley rat at 10 mg/kg, po by HPLC method; assay type: ADME, organism-based; set-up: dose 10 mg/kg, route oral; conditions: in vivo
Procedure, shortened: (§2)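 Rats given STZ 65 mg/kg i.p. in citrate buffer pH 4.5 (controls got buffer); diabetic if fasting glucose >11.1 mM at day 7; insulin group got protamine zinc insulin 5 U/kg s.c. twice daily for 4 weeks. On day 35, overnight-fasted rats dosed orally with 10 mg/kg in 0.5% CMC-Na; plasma by ethyl acetate extraction, HPLC fluorescence (ex 308/em 360 nm); non-compartmental analysis; n=6-7, mean ± S.D.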

[4] = Tmax in Sprague-Dawley rat model of streptozotocin-induced diabetes mellitus at 10 mg/kg, po by HPLC method; assay type: ADME, organism-based; set-up: dose 10 mg/kg, route oral; conditions: in vivo; procedure, shortened: as §2
[5] = Drug excretion in normal Sprague-Dawley rat bile at 10 mg/kg, po by HPLC method; assay type: ADME, organism-based; set-up: dose 10 mg/kg, route oral; conditions: read-out: Drug excretion
Procedure, shortened: (§3)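 STZ-diabetic (65 mg/kg i.p.), insulin-treated or control rats were dosed with GLB 10 mg/kg orally on day 35 after overnight fast. Urine and feces were collected in metabolic cages at 6-h intervals to 36 h. For bile, the common bile duct was cannulated under pentobarbital and bile collected to 12 h. GLB measured by HPLC-fluorescence and expressed as % of dose.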

[6] = Drug excretion in bile of Sprague-Dawley rat model of streptozotocin-induced diabetes mellitus at 10 mg/kg, po by HPLC method; assay type: ADME, organism-based; set-up: dose 10 mg/kg, route oral; conditions: read-out: Drug excretion; procedure, shortened: as §3
[7] = Drug excretion in bile of insulin treated Sprague-Dawley rat model of streptozotocin-induced diabetes mellitus at 10 mg/kg, po by HPLC method; assay type: ADME, organism-based; set-up: dose 10 mg/kg, route oral; conditions: read-out: Drug excretion; procedure, shortened: as §3
[8] = Drug excretion in normal Sprague-Dawley rat urine at 10 mg/kg, po by HPLC method; assay type: ADME, organism-based; set-up: dose 10 mg/kg, route oral; conditions: read-out: Drug excretion; procedure, shortened: as §3
[9] = Drug excretion in urine of Sprague-Dawley rat model of streptozotocin-induced diabetes mellitus at 10 mg/kg, po by HPLC method; assay type: ADME, organism-based; set-up: dose 10 mg/kg, route oral; conditions: read-out: Drug excretion; procedure, shortened: as §3
[10] = Drug excretion in urine of insulin treated Sprague-Dawley rat model of streptozotocin-induced diabetes mellitus at 10 mg/kg, po by HPLC method; assay type: ADME, organism-based; set-up: dose 10 mg/kg, route oral; conditions: read-out: Drug excretion; procedure, shortened: as §3
[11] = Drug excretion in normal Sprague-Dawley rat feces at 10 mg/kg, po by HPLC method; assay type: ADME, organism-based; set-up: dose 10 mg/kg, route oral; conditions: faeces, read-out: Drug excretion; procedure, shortened: as §3
[12] = Drug excretion in feces of Sprague-Dawley rat model of streptozotocin-induced diabetes mellitus at 10 mg/kg, po by HPLC method; assay type: ADME, organism-based; set-up: dose 10 mg/kg, route oral; conditions: faeces, read-out: Drug excretion; procedure, shortened: as §3
[13] = Drug excretion in feces of insulin treated Sprague-Dawley rat model of streptozotocin-induced diabetes mellitus at 10 mg/kg, po by HPLC method; assay type: ADME, organism-based; set-up: dose 10 mg/kg, route oral; conditions: faeces, read-out: Drug excretion; procedure, shortened: as §3
[14] = tested on: Liver microsome; experiment: Drug metabolism in normal Sprague-Dawley rat liver microsomes assessed as compound level at 4 uM after 60 mins (reference value: 2.06 +/- 0.12 ug/ml); assay type: ADME; conditions: 1 h
[15] = tested on: Liver microsome; experiment: Drug metabolism in streptozotocin-induced diabetes mellitus Sprague-Dawley rat liver microsomes assessed as compound level at 4 uM after 60 mins (reference value: 2.0 +/- 0.13 ug/ml); assay type: ADME; conditions: 1 h
[16] = tested on: Liver microsome; experiment: Drug metabolism in insulin treated streptozotocin-induced diabetes mellitus Sprague-Dawley rat liver microsomes assessed as compound level at 4 uM after 60 mins (reference value: 2.06 +/- 0.27 ug/ml); assay type: ADME; conditions: 1 h
[17] = AUC (0 to 60 mins) in normal Sprague-Dawley rat liver microsomes at 4 uM after 60 mins; assay type: ADME; set-up: time < 1 hr, dose 4 uM
Procedure, shortened: (§4)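 Liver microsomes (0.5 mg/mL protein) from control, STZ-diabetic or insulin-treated diabetic rats, 0.01 M phosphate buffer pH 7.4, 4 μM GLB (methanol <1%); 5 min preincubation at 37 °C, started with NADPH regenerating system. Stopped with 1 M HCl at 0, 5, 15, 30, 45, 60 min. GLB depletion measured by HPLC-fluorescence. AUC by linear trapezoid; Clapp = initial dose/AUC0-t; t1/2 = 0.693/terminal slope. Triplicate incubations; 4-5 rats.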

[18] = AUC (0 to 60 mins) in streptozotocin-induced diabetes mellitus Sprague-Dawley rat liver microsomes at 4 uM after 60 mins; assay type: ADME; set-up: dose 4 uM, time < 1 hr; procedure, shortened: as §4
[19] = AUC (0 to 60 mins) in insulin treated streptozotocin-induced diabetes mellitus Sprague-Dawley rat liver microsomes at 4 uM after 60 mins; assay type: ADME; set-up: dose 4 uM, time < 1 hr; procedure, shortened: as §4
[20] = Half life in normal Sprague-Dawley rat liver microsomes at 4 uM after 60 mins; assay type: ADME; procedure, shortened: as §4
[21] = Half life in streptozotocin-induced diabetes mellitus Sprague-Dawley rat liver microsomes at 4 uM after 60 mins; assay type: ADME; procedure, shortened: as §4
[22] = Half life in insulin treated streptozotocin-induced diabetes mellitus Sprague-Dawley rat liver microsomes at 4 uM after 60 mins; assay type: ADME; procedure, shortened: as §4
[23] = tested on: Liver microsome; experiment: Apparent hepatic clearance in normal Sprague-Dawley rat liver microsomes assessed per mg protein at 4 uM after 60 mins; assay type: ADME; conditions: 1 h; procedure, shortened: as §4
[24] = tested on: Liver microsome; experiment: Apparent hepatic clearance in streptozotocin-induced diabetes mellitus Sprague-Dawley rat liver microsomes assessed per mg protein at 4 uM after 60 mins; assay type: ADME; conditions: 1 h; procedure, shortened: as §4
[25] = tested on: Liver microsome; experiment: Apparent hepatic clearance in insulin treated streptozotocin-induced diabetes mellitus Sprague-Dawley rat liver microsomes assessed per mg protein at 4 uM after 60 mins; assay type: ADME; conditions: 1 h; procedure, shortened: as §4

## COc1ccc(Cl)cc1C(=O)NCCc1ccc(S(=O)(=O)NC(=O)NC2CCCCC2)cc1 [GLYBURIDE]
[1]
  Cmax: 350 ng/mL
[2]
  Cmax: 250 ng/mL
[3]
  Tmax: 90 min
[4]
  Tmax: 432 min
[5]
  dose excreted: 0.01%
[6]
  dose excreted: 0.097%
[7]
  dose excreted: 0.018%
[8]
  dose excreted: 0.0042%
[9]
  dose excreted: 0.023%
[10]
  dose excreted: 0.019%
[11]
  dose excreted: 72%
[12]
  dose excreted: 40%
[13]
  dose excreted: 50%
[14]
  Drug uptake: 0.07 µg/mL
[15]
  Drug uptake: 0.52 µg/mL
[16]
  Drug uptake: 0.09 µg/mL
[17]
  AUC(0-t) at 1 h, 4 µM: 307 ng·h/mL
[18]
  AUC(0-t) at 1 h, 4 µM: 916 ng·h/mL
[19]
  AUC(0-t) at 1 h, 4 µM: 357 ng·h/mL
[20]
  half-life at 4 µM: 12.4 min
[21]
  half-life at 4 µM: 31.5 min
[22]
  half-life at 4 µM: 12.7 min
[23]
  CLH(app): 205 µL/min/mg
[24]
  CLH(app): 52 µL/min/mg
[25]
  CLH(app): 176 µL/min/mg
